Compound activity (PubChem BioAssay)
KCNK9 inh: human KCNK9 channel inhibition. AID 488922. HEK293 KCNK9, FluxOR thallium flux fluorescence; hits give low values. 310,000 tested, 1.2% active. Q9NPC2. B-score at 10 µM;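 active = ratio B-score over 3 SD below the library mean, with starting fluorescence within 5 SD of its mean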;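 note: negative B-score means less thallium flux so channel inhibition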
KCNQ1 act: potentiators or activators of human KCNQ1 potassium channel. AID 2648. P51787. B-score at 10 µM. 310,000 tested, 0.35% active. CHO-K1 KCNQ1, thallium flux FluxOR fluorescence; hits give high values;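 active = fluorescence ratio B-score, a plate-corrected score, at least three library SD, with initial intensity B-score within 5 SD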
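System: CHO-K1 cells stably expressing KCNQ1 / Medium: assay buffer for compound exposure, DMSO matched across wells / Reagent: thallium- and potassium-containing depolarizing buffer / Compound: one concentration, matched DMSO / Incubation: 20 min compound pretreatment at room temperature / Measured by: kinetic FluxOR fluorescence, 10 s baseline plus 110 s post-stimulus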
KCNQ1 inh: human KCNQ1 channel inhibition | P51787 | CHO-K1 KCNQ1, FluxOR thallium flux fluorescence; hits give high values | B-score at 10 µM | 310,000 tested, 1.3% active;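 active = compounds whose thallium flux B-score, printed positive for inhibition, exceeds three library SD while starting fluorescence stays within three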;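 note: channel opened by potassium depolarization with thallium stimulus after 20 min compound exposure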
Cl transport mod: modulators of human KCC2 chloride dependent transport. KCC2 cells, thallium flux FluoZin-2 fluorescence. B-score of Tl+ flux slope (higher = more flux/activation; lower = inhibition) at 10 µM. 190,000 tested, 2.2% active;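 active = thallium flux slope and its plate-corrected score both differing from the plate sample mean at a set confidence after two filtering rounds, in either direction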;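 note: slope of fluorescence scaled to starting intensity during 10 to 20 s after thallium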
hERG protect: shields human hERG channel from block by proarrhythmic agents; Q12809; CHO-hERG, FluxOR thallium flux, dofetilide IC70 present; activation (rescue from dofetilide block), less the hit threshold, % at 10 µM; 310,000 tested, 0.51% active;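 active = activation above the mean of controls blocked by dofetilide plus 5 SD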;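 note: thallium influx through hERG after potassium depolarization seen as dye fluorescence rise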
KCNK3 inh: human KCNK3 channel inhibition, primary screen; B-score at 10 µM; 340,000 tested, 0.84% active; CHO-KCNK3 thallium flux, FluxOR fluorescence; hits give low values; O14649;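 active = B-score under library mean minus 4 SD, starting fluorescence ratio at most library mean plus 5 SD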;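 note: more negative B-score means stronger inhibition of thallium flux through KCNK3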
Target sequence (O14649 whole entry, looked up): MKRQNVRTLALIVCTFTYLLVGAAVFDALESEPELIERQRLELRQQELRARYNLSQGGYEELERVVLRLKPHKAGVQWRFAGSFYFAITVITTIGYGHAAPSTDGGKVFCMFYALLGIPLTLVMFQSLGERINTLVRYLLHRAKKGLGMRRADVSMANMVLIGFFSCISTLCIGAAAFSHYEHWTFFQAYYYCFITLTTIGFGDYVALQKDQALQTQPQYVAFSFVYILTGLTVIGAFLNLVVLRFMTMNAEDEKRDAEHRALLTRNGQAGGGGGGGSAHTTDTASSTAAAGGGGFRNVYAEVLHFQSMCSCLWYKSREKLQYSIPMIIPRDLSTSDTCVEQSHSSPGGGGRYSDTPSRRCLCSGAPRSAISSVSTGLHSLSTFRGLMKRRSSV
KCC2 secondary: KCC2 (human) modulation, secondary assay; HEK293-KCC2, thallium flux, FluoZin2 fluorescence; hits give high values; 3,700 tested, 15% active; AID 1713; shares compounds with Cl transport mod; normalised thallium flux (F/F0 slope) at 10 µM;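 active = thallium flux slope above the same plate's solvent-only control mean plus 3 SD; inconclusive = the two replicate wells disagree; inactive = no significant difference from solvent-only control wells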
KCC2 bumet counter: bumetanide-insensitive thallium flux in KCC2 cells with ouabain, counter-screen. shares compounds with Cl transport mod. HEK293-KCC2 + bumetanide/ouabain, thallium flux FluoZin2; hits give high values. normalized thallium flux at 10 µM. 3,700 tested, 49% active. AID 1714;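 active = thallium entry rate above the same plate's blocked-transporter control wells by more than 3 SD; inconclusive = the two repeat wells disagree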;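 note: raw slope of fluorescence over initial fluorescence between 10 and 20 s after thallium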
KCC2 secondary2: KCC2 (human) modulation, second secondary assay. shares compounds with Cl transport mod. HEK293-KCC2, thallium flux FluoZin2 fluorescence; actives lie on both sides; F/F0 rise rate, 10–20 s post-thallium. normalized thallium flux at 10 µM. 3,700 tested, 23% active. AID 1715;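 active = thallium flux slope more than 3 SD above or below the plate's solvent-only control mean, mostly below; inconclusive = the two repeat wells disagreed; inactive = no significant shift from solvent-only controls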;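 note: raw slope with 0.1% DMSO as baseline and bumetanide as block control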
HEK293 Tl flux: counter-screen for KCC2 modulators: effect in parental HEK293 cells | shares compounds with Cl transport mod | thallium flux FluoZin2, ouabain; baseline-ratio fluorescence slope, 10–20 s after thallium | thallium flux rate (normalised fluorescence) at 10 µM | 3,700 tested, 46% active | AID 1716;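 active = thallium flux rate significantly above the same plate's solvent-only control wells, beyond their mean plus 3 SD; inconclusive = the two replicate wells gave conflicting results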
KCC2 ouabain: KCC2 (human) modulation, ouabain retest; raw Tl+ flux slope (below DMSO = inhibition, above = activation) at 10 µM; HEK293-KCC2, thallium flux FluoZin2 fluorescence; bidirectional: low = inhibitor, high = activator; 3,700 tested, 48% active; shares compounds with Cl transport mod;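 active = thallium flux slope beyond 3 SD from same-plate DMSO control mean in most replicates, usually higher, sometimes lower; inconclusive = repeat tests gave conflicting results; inactive = no significant difference from controls in most replicates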;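 note: slope of initial-normalized fluorescence between seconds 10 and 20 after thallium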
HEK counter2: counter-screen for KCC2 modulators: effect in parental HEK293 cells; 3,700 tested, 33% active; thallium flux slope at 10 µM; thallium flux FluoZin-2 fluorescence slope; shares compounds with Cl transport mod;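 active = thallium flux slope above the same plate's solvent-control mean plus 3 SD in both duplicate wells; inconclusive = duplicate wells that disagreed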;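 note: run without ouabain in cells lacking the KCC2 cotransporter; slope of fluorescence scaled to its starting value between 10 and 20 s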
* marks the source's active call; other numbers are inactive results; i = inactive; ? = inconclusive; nt = not tested or not shown. Only some compounds are listed: those with a hit (about 4.1% of all), similar ones and a draw of the others.

SMILES	KCNK9 inh	KCNQ1 act	KCNQ1 inh	Cl transport mod	hERG protect	KCNK3 inh	KCC2 secondary	KCC2 bumet counter	KCC2 secondary2	HEK293 Tl flux	KCC2 ouabain	HEK counter2
Cc1ccc(-n2[nH]c(C)c(/C=N/Nc3ccc([N+](=O)[O-])cc3[N+](=O)[O-])c2=O)cc1	i	i	7*	-4.7*	-9	i	0.0064	0.011*	0.03	0.0072	?	0.0095
Cc1cc(C)cc(C(=O)O/N=C(\N)c2ccc(Br)cc2)c1	i	i	i	0.2	-12	i	nt	nt	nt	nt	nt	nt
COc1ccc(C2C(C#N)=C(N)Oc3cc(C)[nH]c(=O)c32)c(OC)c1OC (stereo not given)	nt	nt	nt	nt	nt	i	0.0093	0.0063	0.034	0.0088	0.019	0.012
COc1cc(NC(=O)c2ccc(COc3ccccc3Br)o2)cc(OC)c1OC	i	i	i	nt	-10	i	0.0055	0.0045	0.025*	0.0061*	0.015*	0.01
CCCC(=O)Nc1nnc(-c2ccc(Cl)s2)o1	i	i	i	nt	-10	i	nt	nt	nt	nt	nt	nt
CCOc1cc(N2CCOCC2)c(OCC)cc1NC(=O)c1cccc(S(=O)(=O)N2CCOCC2)c1	nt	nt	nt	nt	nt	i	nt	nt	nt	nt	nt	nt
C=CCN(c1nc(C)cc(OC)n1)S(=O)(=O)c1ccc(C)cc1	i	i	i	nt	-7	i	nt	nt	nt	nt	nt	nt
COc1cc(NC(=O)c2ccccc2)c(OC)cc1Cl	i	i	i	0.13	-13	i	nt	nt	nt	nt	nt	nt
Cc1c(N(C)S(=O)(=O)c2cc(C(=O)NCC3CCCO3)ccc2Cl)c(=O)n(-c2ccccc2)n1C (stereo not given)	i	i	i	nt	-8	i	nt	nt	nt	nt	nt	nt
COC(=O)c1cc(Sc2cccc(Cl)c2Cl)ccn1	i	i	i	-2.9*	-27	i	0.0069	0.0044	?	0.0061*	0.014*	0.01
CCOc1ccc(C(C(=O)NC2CCCC2)N(CCCO)C(=O)c2ccc(-c3ccccc3)[nH]2)cc1 (stereo not given)	i	i	i	-5.7*	-11	i	0.0087	0.0053	?	0.0038	0.017*	0.011
O=C(Cn1nnc(-c2ccccc2-n2cnnn2)n1)NCc1ccccc1	i	i	i	-4*	-1	i	0.0082	0.0046	?	0.008	0.019	0.011
S=C(NCc1cccnc1)Nc1ccc(Oc2ccccc2)cc1	i	i	i	-3.9*	2	i	0.0065	0.0043	0.022*	0.0073	?	0.011
CCOc1cc(S(=O)(=O)NCc2ccccc2)ccc1F	i	i	i	nt	-9	i	?	0.0053	0.024*	0.0075	?	0.011
Cc1ccc(C(=O)CSc2nnc3c4ccccc4nc(C(C)(C)C)n23)cc1	i	i	i	16*	-7	i	0.014*	0.043*	0.031	0.019*	0.032*	0.012*
CCCN(CC(=O)Nc1cccc(S(N)(=O)=O)c1)CC(=O)Nc1ccc(F)c(F)c1F	i	i	i	0.87	-14	i	nt	nt	nt	nt	nt	nt
